For one data set, the target named is T1, S. aureus ThrRS (Staphylococcus aureus, UniProt Q2FXP7).
T1 sequence (Q2FXP7 1-645): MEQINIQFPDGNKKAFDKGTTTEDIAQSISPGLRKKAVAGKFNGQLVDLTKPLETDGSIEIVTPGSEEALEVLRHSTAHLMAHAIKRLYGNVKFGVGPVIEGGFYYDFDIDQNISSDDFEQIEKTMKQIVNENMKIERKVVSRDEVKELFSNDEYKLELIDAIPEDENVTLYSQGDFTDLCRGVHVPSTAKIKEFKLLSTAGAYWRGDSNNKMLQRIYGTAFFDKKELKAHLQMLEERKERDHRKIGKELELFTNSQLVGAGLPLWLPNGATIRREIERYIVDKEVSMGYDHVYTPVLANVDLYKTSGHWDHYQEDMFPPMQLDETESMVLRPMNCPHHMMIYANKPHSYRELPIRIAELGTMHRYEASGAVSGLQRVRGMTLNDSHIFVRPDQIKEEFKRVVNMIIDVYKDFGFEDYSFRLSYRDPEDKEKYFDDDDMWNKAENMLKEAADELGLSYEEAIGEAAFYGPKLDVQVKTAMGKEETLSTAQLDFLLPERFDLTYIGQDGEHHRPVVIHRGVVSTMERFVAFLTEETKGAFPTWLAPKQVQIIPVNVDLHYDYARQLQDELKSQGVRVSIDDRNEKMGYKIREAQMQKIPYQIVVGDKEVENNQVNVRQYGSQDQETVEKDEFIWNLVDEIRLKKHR
Put plainly: In vitro aminoacylation assay. In kind it is biochemical. The following applies: read-out: inhibition of S. aureus ThrRS. In outline: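 S. aureus ThrRS expressed in E. coli BL21(DE3)pLysS (0.25 mM IPTG, 3 h, 37 °C), purified on DEAE then heparin columns. Started with 10 mM ATP; 10 min, 37 °C; TCA-precipitated on filters, scintillation-counted; at least duplicates.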

A further data set relates to HEK293 cells. Kind of data set: MTT assay, cytotoxicity. In kind it is cell-based, human. Particulars: at a concentration of 100 μM; 72 h. The method in brief:
(§1)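 HEK293 cells kept in DMEM with 10% FBS plus penicillin/streptomycin, 37 °C, 5% CO2. Seeded at 2 × 10^5 cells/mL and grown 24 h, then exposed 72 h to test compound in DMSO (final DMSO below 0.5%) at various concentrations. MTT (5 mg/mL solution) added for 4 h; formazan dissolved in DMSO, A540 read; viability expressed as percent of untreated control cells.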
For orientation: Formazan colour is commonly taken as a measure of viable cells.

The nature of a further data set: MTT assay, cytotoxicity. In kind it is cell-based, human. The following applies: human, HEK293 cells. The method in brief:
as §1

Each structure is given as a SMILES string. A value given as a limit tells only on which side of the number the result lay.

Turning to `Cc1ccc([N+](=O)[O-])cc1NC(=O)COc1ccccc1C(C)(C)C` [compound 2, 2-(2-tert-butyl-phenoxy)-N-(2-methyl-5-nitro-phenyl)-acetamide], the inhibition – broadly, the change of the read-out against control, counted positive when it falls – at 100 µM at S. aureus ThrRS came out at 85.6%. The “cytotoxicity toward HEK293” value with HEK293 cells was “not cytotoxic”.

On to `Cc1cc(I)ccc1N1C(=O)CC(Sc2ncccc2C(=O)O)C1=O` (stereo not drawn) [compound 11, 2-[1-(4-iodo-2-methyl-phenyl)-2,5-dioxo-pyrrolidin-3-ylsulfanyl]-nicotinic acid], for which the inhibition at 100 µM at S. aureus ThrRS stood at 78.6%. Besides, the EC50 (commonly the concentration giving half of the maximal effect) at 72 h in the data set “MTT assay, cytotoxicity” is > 100 µM. Besides, in the data set with HEK293 cells, the “decrease of the growth of HEK293 cells” value was 30%.

With `COc1ccc(C(=O)CSc2nc3ccc([N+](=O)[O-])cc3s2)cc1` [compound 1, 1-(4-methoxy-phenyl)-2-(6-nitro-benzothiazol-2-ylsulfanyl)-ethanone], the inhibition at 100 µM on S. aureus ThrRS is 88.5%. Further, the “cytotoxicity toward HEK293” value in the data set with HEK293 cells was “not cytotoxic”.

Regarding `CCOC(=O)c1c(-c2ccc(Cl)cc2)csc1NC(=O)CN1CC(C)OC(C)C1` (stereo not drawn) [compound 8, 4-(4-chloro-phenyl)-2-[2-(2,6-dimethyl-morpholin-4-yl)-acetylamino]-thiophene-3-carboxylic acid ethyl ester], the inhibition at 100 µM at S. aureus ThrRS stood at 78.3%. In the data set with HEK293 cells, the “cytotoxicity toward HEK293” value is given as “not cytotoxic”.

Source of the values: publication PMC8482496 (ACS Omega, 2021).
